A value given as a limit tells only on which side of the number the result lay.

For assay [1], the target named is Epidermal growth factor receptor (Homo sapiens, UniProt P00533). Put plainly: Inhibition of EGF-R Tyrosine kinase (TK).
The subject of another assay is HaCaT. As to the kind of experiment: Inhibitory activity of HaCaT keratinocyte cell line. Format: functional, cell-based. As to conditions: Homo sapiens. The essentials:
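HaCaT keratinocytes kept in DMEM with 5% FCS, trypsinized and seeded at 4000 cells/0.2 mL/well. After 24 h, medium was replaced with fresh medium holding graded compound concentrations. Proliferation was read after 3–4 days by sulforhodamine B colorimetry. IC50 values are the average of at least two independent measurements.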

The next assay relates to U-937. Put plainly: Inhibition of U937 cell proliferation. Format: functional, cell-based. To be noted: Homo sapiens.
A further assay has as its system MDA-MB-231. Put plainly: cells. As to conditions: Homo sapiens.
The test system of another assay is LoVo. As to the kind of experiment: Inhibition of LOVO cell proliferation. Format: functional, cell-based. To be noted: Homo sapiens.
The test system of a further assay is P388. Put plainly: Inhibition of P388 cell proliferation. To be noted: Mus musculus.
The next assay deals with A-431. Put plainly: Inhibition of A431 cell proliferation. To be noted: Homo sapiens.
In the next assay the test system is SCL-1. As to the kind of experiment: Inhibition of SCL-1 cell proliferation. As to conditions: Homo sapiens.
The subject of assay [2] is L1210. As to the kind of experiment: (§1) Inhibition of L1210 cell proliferation. To be noted: Mus musculus.
In the next assay the test system is MCF7. As to the kind of experiment: Inhibition of MCF-7 cell proliferation. To be noted: Homo sapiens.
A further assay has as its system SK-BR-3. As to the kind of experiment: Inhibition of SK-BR-3 cell proliferation. It is filed as functional, cell-based. As to conditions: Homo sapiens. The essentials: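 Tumour cells grown at 37 °C without antibiotics. Harvested at exponential growth (suspension lines) or 60–90% confluence (adherent lines, trypsinized), then seeded at 1000–5000 cells/well. Cultured 3–4 days with graded compound concentrations. Proliferation read by sulforhodamine B for adherent cells or MTT for suspension cells. IC50 derived from the concentration series.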

For another assay, the system named is MDA-MB-468. Put plainly: Inhibition of MDA-MB-468 cell proliferation. Format: functional, cell-based. As to conditions: Homo sapiens.
The test system of the next assay is HeLa. As to the kind of experiment: Inhibition of HeLa cell proliferation. To be noted: Homo sapiens.
In another assay the test system is K562. Put plainly: Inhibition of K562 cell proliferation. To be noted: Homo sapiens.
A further assay has as its system KB. Put plainly: Inhibition of KB cell proliferation. To be noted: Homo sapiens.
The next assay relates to B16. As to the kind of experiment: Inhibition of B16F1 cell proliferation. As to conditions: Mus musculus.
Assay [3] relates to L1210. The description is as §1. Format: functional, cell-based. To be noted: Mus musculus.

Epidermal growth factor receptor, sequence (P00533 whole entry): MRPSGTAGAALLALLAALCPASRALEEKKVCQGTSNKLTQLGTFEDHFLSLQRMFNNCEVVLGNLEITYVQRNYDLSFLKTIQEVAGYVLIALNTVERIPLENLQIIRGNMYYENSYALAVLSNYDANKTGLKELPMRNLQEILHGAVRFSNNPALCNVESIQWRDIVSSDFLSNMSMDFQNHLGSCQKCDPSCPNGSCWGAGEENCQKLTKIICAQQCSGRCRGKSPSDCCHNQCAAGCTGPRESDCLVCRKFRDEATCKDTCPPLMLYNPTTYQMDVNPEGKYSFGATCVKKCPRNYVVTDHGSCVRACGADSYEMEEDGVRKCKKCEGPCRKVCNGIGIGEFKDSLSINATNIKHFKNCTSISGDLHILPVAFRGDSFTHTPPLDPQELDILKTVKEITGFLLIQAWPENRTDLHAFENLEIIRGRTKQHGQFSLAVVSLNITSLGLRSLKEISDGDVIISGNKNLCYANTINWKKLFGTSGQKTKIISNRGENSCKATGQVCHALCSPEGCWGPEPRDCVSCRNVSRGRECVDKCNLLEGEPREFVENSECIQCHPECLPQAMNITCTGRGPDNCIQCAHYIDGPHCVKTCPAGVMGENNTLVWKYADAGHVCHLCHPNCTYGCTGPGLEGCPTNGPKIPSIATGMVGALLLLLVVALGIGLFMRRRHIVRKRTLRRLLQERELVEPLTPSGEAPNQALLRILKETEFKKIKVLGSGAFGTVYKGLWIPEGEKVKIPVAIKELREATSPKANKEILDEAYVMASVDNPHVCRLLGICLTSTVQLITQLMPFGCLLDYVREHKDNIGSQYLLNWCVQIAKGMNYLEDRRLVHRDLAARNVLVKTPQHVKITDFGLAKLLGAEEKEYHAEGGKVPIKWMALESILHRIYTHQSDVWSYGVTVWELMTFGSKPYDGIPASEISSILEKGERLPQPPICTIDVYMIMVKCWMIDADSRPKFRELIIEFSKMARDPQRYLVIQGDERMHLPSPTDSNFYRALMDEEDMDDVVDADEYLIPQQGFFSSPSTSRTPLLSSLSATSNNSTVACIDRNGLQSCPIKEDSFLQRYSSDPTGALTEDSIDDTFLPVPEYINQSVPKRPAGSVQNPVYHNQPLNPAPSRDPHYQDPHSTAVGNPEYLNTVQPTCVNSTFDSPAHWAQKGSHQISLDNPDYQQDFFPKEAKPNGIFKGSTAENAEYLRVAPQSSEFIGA

One may read the IC50 as the midpoint of a concentration-inhibition curve. Read a low IC50 as higher potency. In the case of `O=C(O)c1cc(CCc2cc(O)ccc2O)ccc1O`, the IC50 is 3.3 µM in assay [1] and over 100 µM in the assay with HaCaT.

Consider `COC(=O)c1cc(CCc2cc(OC)ccc2OC)ccc1O`, for which the IC50 in assay [1] is over 100 µM; with U-937 it was 320 nM; with MDA-MB-231, 428 nM; in the assay on LoVo, 185 nM; in the assay on P388 it was 338 nM; with A-431, 213 nM. Moreover, the IC50 is 383 nM in the assay on SCL-1; 415 nM in the assay with L1210 [2]; 0.04 µM in the assay with HaCaT; 19 nM with MCF7; 31 nM with SK-BR-3; 46.5 nM in the assay with MDA-MB-468. Moreover, the IC50 stood at 470 nM with HeLa, 218 nM with K562, 192 nM in the assay with KB and 269 nM in the assay with B16.

With `COC(=O)c1cc(/C=C/c2cc(OC)ccc2OC)ccc1O`, the IC50 in the assay on HaCaT is 5.6 µM.

Consider `COc1ccc(OC)c(CCc2ccc(O)c(C(=O)O)c2)c1`, for which the IC50 in the assay on HaCaT turned out to be 4.8 µM.

For the molecule `COC(=O)c1cc(NCc2cc(O)ccc2O)ccc1O`, the results for the IC50 (in [1]; in the assay with HaCaT) were 24.4 µM and 29 µM, respectively.

Molecule `COC(=O)c1cc(CCc2cc(O)ccc2O)ccc1O` came in with an IC50 in the assay with HaCaT of 18 µM.

Molecule `COC(=O)c1cc(COc2cc(OC)ccc2OC)ccc1O` showed an IC50 in the assay with HaCaT of 14 µM.

For `COC(=O)c1cc(/C=C\c2cc(OC)ccc2OC)ccc1O`, half-maximal inhibition in the assay with HaCaT (IC50) required 3.9 µM.

`COC(=O)c1cc(NCc2cc(OC)ccc2OC)ccc1O`: inhibition in the assay on HaCaT was half-maximal at 1.5 µM (IC50).

On to `COc1ccc(OC)c(CNc2ccc(O)c(C(=O)O)c2)c1`, for which the IC50 is over 100 µM in [1] and 92 µM in the assay on HaCaT.

Turning to `COC(=O)c1cc(CNc2cc(OC)ccc2OC)ccc1O`, 72 µM corresponded to half-maximal inhibition with HaCaT (IC50).

Take `COc1cc2c(c(OC)c1OC)-c1ccc(OC)c(=O)cc1[C@@H](NC(C)=O)CC2` [COLCHICINE]: the IC50 worked out at 5.2 nM in the assay on U-937; 20.5 nM in the assay with MDA-MB-231; 6 nM in the assay with LoVo; 9.5 nM in the assay on P388; 14 nM with A-431; 15.3 nM in the assay with MCF7. The IC50 is 5 nM in the assay with SK-BR-3; 6.9 nM in the assay with MDA-MB-468; 18 nM with HeLa; 14.1 nM with K562; 5.6 nM with KB; 14.7 nM with L1210 [3].

Consider `O=C(O)c1cc(N(Cc2ccccc2O)Cc2cc(O)ccc2O)ccc1O` [LAVENDUSTIN A], for which the values for the IC50 (in assay [1]; with HaCaT) were 4.1 µM and over 100 µM, respectively.

In the assay with HaCaT, `O=C(O)c1cc(NCc2cc(O)ccc2O)ccc1O` [LAVENDUSTIN C] showed an IC50 of at least 100 µM.

For the origin of these results see ChEMBL document CHEMBL1127418, “Novel antiproliferative agents derived from lavendustin A” (J Med Chem, 1994).
